# Test results as given in ChEMBL document CHEMBL1240406, “Identification of novel human immunodeficiency virus type 1-inhibitory peptides based on the antimicrobial peptide database” (Antimicrob Agents Chemother, 2010).
# What was measured:
# [1] = system: Human immunodeficiency virus 1; assay: Antiviral activity against HIV1 3B infected in human CEM-SS cells assessed as inhibition of viral replication after 6 days by XTT assay; assay type: functional, organism-based
# In short: (§1)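 Peptides were added in triplicate at six serial concentrations, 0.32–100 μg/ml. Cultures were held at 37°C, 5% CO2 for 6 days, then stained with XTT. EC50 (virus inhibition) and TC50 (cell viability) were derived from the XTT read-out, and TI was taken from these.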
# [2] = Cytotoxicity against human CEM-SS cells infected with HIV1 3B after 6 days by XTT assay; assay type: cell-based; settings: read-out: TC50
# [3] = Therapeutic index, ratio of TC50 for human CEM-SS cells infected with HIV1 3B to EC50 for HIV1 3B infected in human CEM-SS cells; assay type: cell-based; settings: read-out: TI
# In short: as §1, with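 “CEM-SS cells (2.5 × 10^3/well) in RPMI 1640 with 10% heat-inactivated FBS were infected with HIV-1 IIIB (MOI 0.0005–0.001). Peptides” for “Peptides”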
# [4] = Human immunodeficiency virus 1, 3B, CEM-SS, 144 h
substance,measurement,setting,value
H-GLNTLKKVFQGLHEAIKLINNHVQ-OH,EC50,[1]; [4],35.7 µM
same,CC50 at 144 h,[2],> 36.8 µM
H-GLRRLLGRLLRRLGRLLLR-OH,EC50,[1]; [4],4.4 µM
same,CC50 at 144 h,[2],25.7 µM
same,selectivity ratio,[3],5.8
H-GLRSKIWLWVLLMIWQESNKFKKM-OH,EC50,[1]; [4],31.6 µM
same,CC50 at 144 h,[2],> 32.9 µM
same,selectivity ratio,[3],> 1.04
H-GLRSRIWLWVLLMIWQESNRFKRM-OH,EC50,[1]; [4],1.25 µM
same,CC50 at 144 h,[2],> 32.1 µM
same,selectivity ratio,[3],> 25.7
H-GLWEKIDKFASII-OH,EC50,[1]; [4],> 65.8 µM
same,CC50 at 144 h,[2],> 65.8 µM
H-GMASKAGAIAGKIAKVALKAL-NH2,EC50,[1]; [4],> 50.8 µM
same,CC50 at 144 h,[2],> 50.8 µM
H-GNNRPVYIPQPRPPHPRI-OH [Apidaecin IA],EC50,[1]; [4],> 47.4 µM
same,CC50 at 144 h,[2],> 47.4 µM
H-GWFDIIKKIASEL-OH,EC50,[1]; [4],10.7 µM
same,CC50 at 144 h,[2],38.9 µM
same,selectivity ratio,[3],3.6
H-GWFDVVKHIAKRF-NH2,EC50,[1]; [4],2.99 µM
same,CC50 at 144 h,[2],10.6 µM
same,selectivity ratio,[3],3.55
H-GWLKKIESIIDAF-OH,EC50,[1]; [4],29.5 µM
same,CC50 at 144 h,[2],> 65.8 µM
same,selectivity ratio,[3],> 2.2
H-IKWKKLLRAAKRIL-NH2,EC50,[1]; [4],> 57.6 µM
same,CC50 at 144 h,[2],1.3 µM
same,selectivity ratio,[3],< 0.02
H-ILGPVLGLVSDTLDDVLGIL-OH,EC50,[1]; [4],> 49.4 µM
same,CC50 at 144 h,[2],> 49.4 µM
H-ILGPVLGLVSRTLRRVLGIL-OH,EC50,[1]; [4],2.2 µM
same,CC50 at 144 h,[2],8.7 µM
same,selectivity ratio,[3],3.9
H-INLKAIAALAKKLL-OH,EC50,[1]; [4],> 67.6 µM
same,CC50 at 144 h,[2],> 67.6 µM
H-IWLTALKFLGKHAAKHLAKQQLSKL-OH [Lycotoxin I],EC50,[1]; [4],> 35.2 µM
same,CC50 at 144 h,[2],2.4 µM
same,selectivity ratio,[3],< 0.07
H-KGRGKQGGKVRAKAKTRSS-OH [Parasin I],EC50,[1]; [4],> 50 µM
same,CC50 at 144 h,[2],> 50 µM
H-LLKELWTKIKGAGKAVLGKIKGLL-OH [Ponericin L2],EC50,[1]; cem-ss,1.4 µM
same,CC50 at 144 h,[2],24.7 µM
same,selectivity ratio,[3],17.6
H-NLVSGLIEARKYLEQLHRKLKNRKV-OH,EC50,[1]; [4],> 33.3 µM
same,CC50 at 144 h,[2],> 33.3 µM
H-RQRVEELSKFSKKGAAARRRK-OH [Misgurin],EC50,[1]; [4],> 40 µM
same,CC50 at 144 h,[2],> 40 µM
H-SLSRFLRFLKIVYRRAF-NH2,EC50,[1]; [4],0.83 µM
same,CC50 at 144 h,[2],8.6 µM
same,selectivity ratio,[3],10.4
H-SWKSMAKKLKEYMEKLKQRA-OH [Latarcin 3a],EC50,[1]; [4],32.7 µM
same,CC50 at 144 h,[2],> 40.3 µM
same,selectivity ratio,[3],> 1.23
H-VDKPDYRPRPRPPNM-OH [Metalnikowin I],EC50,[1]; [4],> 54.4 µM
same,CC50 at 144 h,[2],> 54.4 µM
H-VFQFLGRIIHHVGNFVHGFSHVF-OH [Clavanin B],EC50,[1]; [4],7.1 µM
same,CC50 at 144 h,[2],37.1 µM
same,selectivity ratio,[3],> 5.18
